Laboratory results: ChEMBL document CHEMBL4351006, “A new exploration towards aminothiazolquinolone oximes as potentially multi-targeting antibacterial agents: Design, synthesis and evaluation acting on microbes, DNA, HSA and topoisomerase IV” (Eur J Med Chem, 2019)
≈ marks a conversion by molar mass, not a printed value.

Key:
Pseudomonas aeruginosa [1] = assay: Antibacterial activity against Pseudomonas aeruginosa ATCC 27853 assessed as reduction in bacterial cell viability incubated for 24 hrs by two fold serial dilution method; format: functional; conditions: ATCC 27853, 24 h
Outline: (§1)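 Broth two-fold serial dilution run to CLSI guidelines. Chloromycin, norfloxacin and fluconazole served as reference drugs.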

Candida albicans [2] = assay: Antifungal activity against Candida albicans assessed as reduction in fungal cell viability incubated for 24 hrs by two fold serial dilution method; format: functional; outline: as §1
Staphylococcus aureus [3] = assay: Antibacterial activity against Staphylococcus aureus ATCC 29213 assessed as reduction in bacterial cell viability incubated for 24 hrs by two fold serial dilution method; format: functional; conditions: ATCC 29213, 24 h; outline: as §1
Klebsiella pneumoniae = assay: Antibacterial activity against Klebsiella pneumoniae assessed as reduction in bacterial cell viability incubated for 24 hrs by two fold serial dilution method; format: functional; outline: as §1
Candida parapsilosis = assay: Antifungal activity against Candida parapsilosis ATCC 22019 assessed as reduction in fungal cell viability incubated for 24 hrs by two fold serial dilution method; conditions: Lodderomyces parapsilosis, ATCC 22019, 24 h
Candida tropicalis = assay: Antifungal activity against Candida tropicalis assessed as reduction in fungal cell viability incubated for 24 hrs by two fold serial dilution method; format: functional; outline: as §1
Aspergillus fumigatus = assay: Antifungal activity against Aspergillus fumigatus assessed as reduction in fungal cell viability incubated for 24 hrs by two fold serial dilution method; format: functional; outline: as §1
Candida albicans [4] = assay: Antifungal activity against Candida albicans ATCC 90023 assessed as reduction in fungal cell viability incubated for 24 hrs by two fold serial dilution method; format: functional; conditions: ATCC 90023, 24 h; outline: as §1
Escherichia coli [5] = assay: Antibacterial activity against Escherichia coli ATCC 25922 assessed as reduction in bacterial cell viability incubated for 24 hrs by two fold serial dilution method; format: functional; conditions: ATCC 25922, 24 h; outline: as §1
Acinetobacter baumannii = assay: Antibacterial activity against Acinetobacter baumannii assessed as reduction in bacterial cell viability incubated for 24 hrs by two fold serial dilution method; format: functional; outline: as §1
Staphylococcus aureus [6] = assay: Antibacterial activity against methicillin resistant Staphylococcus aureus N315 assessed as reduction in bacterial cell viability incubated for 24 hrs by two fold serial dilution method; format: functional; conditions: N315, 24 h
Outline: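 MIC by two-fold serial dilution following CLSI, with chloromycin and norfloxacin as reference drugs.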

Pseudomonas aeruginosa [7] = assay: Antibacterial activity against Pseudomonas aeruginosa assessed as reduction in bacterial cell viability incubated for 24 hrs by two fold serial dilution method; format: functional; outline: as §1
Enterococcus faecalis = assay: Antibacterial activity against Enterococcus faecalis assessed as reduction in bacterial cell viability incubated for 24 hrs by two fold serial dilution method; format: functional; outline: as §1
Staphylococcus aureus [8] = assay: Antibacterial activity against Staphylococcus aureus ATCC 25923 assessed as reduction in bacterial cell viability incubated for 24 hrs by two fold serial dilution method; format: functional; conditions: ATCC 25923, 24 h; outline: as §1
Escherichia coli [9] = assay: Antibacterial activity against Escherichia coli assessed as reduction in bacterial cell viability incubated for 24 hrs by two fold serial dilution method; format: functional; outline: as §1
Staphylococcus aureus [10] = assay: Antibacterial activity against Staphylococcus aureus assessed as reduction in bacterial cell viability incubated for 24 hrs by two fold serial dilution method; format: functional; outline: as §1

Row | Compound | MIC (Pseudomonas aeruginosa [1]) [µM] | MIC (Candida albicans [2]) [µM] | MIC (Staphylococcus aureus [3]) [µM] | MIC (Klebsiella pneumoniae) [µM] | MIC (Candida parapsilosis) [µM] | MIC (Candida tropicalis) [µM] | MIC (Aspergillus fumigatus) [µM] | MIC (Candida albicans [4]) [µM] | MIC (Escherichia coli [5]) [µM] | MIC (Acinetobacter baumannii) [µM] | MIC (Staphylococcus aureus [6]) [µM] | MIC (Pseudomonas aeruginosa [7]) [µM] | MIC (Enterococcus faecalis) [µM] | MIC (Staphylococcus aureus [8]) [µM] | MIC (Escherichia coli [9]) [µM] | MIC (Staphylococcus aureus [10]) [µM]
1 | CCn1cc(-c2csc(N)n2)c(=O)c2cc(N3CCN(C/C(=N/OC)c4ccc(Cl)cc4Cl)CC3)c(Cl)cc21 | 422 (≈ 256 µg/mL) | 422 (≈ 256 µg/mL) | 211 (≈ 128 µg/mL) | 422 (≈ 256 µg/mL) | 422 (≈ 256 µg/mL) | 422 (≈ 256 µg/mL) | 422 (≈ 256 µg/mL) | 845 (≈ 512 µg/mL) | 422 (≈ 256 µg/mL) | 422 (≈ 256 µg/mL) | 211 (≈ 128 µg/mL) | 422 (≈ 256 µg/mL) | 211 (≈ 128 µg/mL) | 422 (≈ 256 µg/mL) | 422 (≈ 256 µg/mL) | 422 (≈ 256 µg/mL)
2 | CCn1cc(-c2csc(N)n2)c(=O)c2cc(F)c(N3CCN(CC(C)=O)CC3)cc21 | 36 (≈ 15.5 µg/mL) | 575 (≈ 247 µg/mL) | 575 (≈ 247 µg/mL) | 72 (≈ 30.9 µg/mL) | 288 (≈ 124 µg/mL) | 288 (≈ 124 µg/mL) | 575 (≈ 247 µg/mL) | 144 (≈ 61.9 µg/mL) | 288 (≈ 124 µg/mL) | 288 (≈ 124 µg/mL) | 72 (≈ 30.9 µg/mL) | 288 (≈ 124 µg/mL) | 288 (≈ 124 µg/mL) | 288 (≈ 124 µg/mL) | 1150 (≈ 494 µg/mL) | 144 (≈ 61.9 µg/mL)
3 | CCn1cc(-c2csc(N)n2)c(=O)c2cc(F)c(N3CCN(C/C(C)=N/OCc4ccc(Cl)cc4Cl)CC3)cc21 | 848 (≈ 512 µg/mL) | 848 (≈ 512 µg/mL) | 848 (≈ 512 µg/mL) | 848 (≈ 512 µg/mL) | 848 (≈ 512 µg/mL) | 424 (≈ 256 µg/mL) | 424 (≈ 256 µg/mL) | 106 (≈ 64 µg/mL) | 848 (≈ 512 µg/mL) | 848 (≈ 512 µg/mL) | 424 (≈ 256 µg/mL) | 848 (≈ 512 µg/mL) | 424 (≈ 256 µg/mL) | 848 (≈ 512 µg/mL) | 424 (≈ 256 µg/mL) | 848 (≈ 512 µg/mL)
4 | CCn1cc(-c2csc(N)n2)c(=O)c2cc(F)c(N3CCN(C/C(=N/OC)c4ccc(F)cc4F)CC3)cc21 | 460 (≈ 256 µg/mL) | 920 (≈ 512 µg/mL) | 460 (≈ 256 µg/mL) | 460 (≈ 256 µg/mL) | 920 (≈ 512 µg/mL) | 460 (≈ 256 µg/mL) | 460 (≈ 256 µg/mL) | 460 (≈ 256 µg/mL) | 460 (≈ 256 µg/mL) | 460 (≈ 256 µg/mL) | 230 (≈ 128 µg/mL) | 460 (≈ 256 µg/mL) | 460 (≈ 256 µg/mL) | 460 (≈ 256 µg/mL) | 460 (≈ 256 µg/mL) | 460 (≈ 256 µg/mL)
5 | CCn1cc(-c2csc(N)n2)c(=O)c2cc(F)c(N3CCN(C/C(=N/OC)c4ccc(Cl)cc4Cl)CC3)cc21 | 217 (≈ 128 µg/mL) | 434 (≈ 256 µg/mL) | 217 (≈ 128 µg/mL) | 217 (≈ 128 µg/mL) | 217 (≈ 128 µg/mL) | 54 (≈ 31.8 µg/mL) | 434 (≈ 256 µg/mL) | 217 (≈ 128 µg/mL) | 869 (≈ 512 µg/mL) | 54 (≈ 31.8 µg/mL) | 434 (≈ 256 µg/mL) | 217 (≈ 128 µg/mL) | 434 (≈ 256 µg/mL) | 54 (≈ 31.8 µg/mL) | 109 (≈ 64.3 µg/mL) | 217 (≈ 128 µg/mL)
6 | CCn1cc(-c2csc(N)n2)c(=O)c2cc(N3CCN(C/C(=N/OC)c4ccc(F)cc4)CC3)c(Cl)cc21 | 58 (≈ 32.2 µg/mL) | 231 (≈ 128 µg/mL) | 58 (≈ 32.2 µg/mL) | 231 (≈ 128 µg/mL) | 58 (≈ 32.2 µg/mL) | 58 (≈ 32.2 µg/mL) | 29 (≈ 16.1 µg/mL) | 58 (≈ 32.2 µg/mL) | 58 (≈ 32.2 µg/mL) | 115 (≈ 63.8 µg/mL) | 14 (≈ 7.77 µg/mL) | 461 (≈ 256 µg/mL) | 58 (≈ 32.2 µg/mL) | 58 (≈ 32.2 µg/mL) | 14 (≈ 7.77 µg/mL) | 29 (≈ 16.1 µg/mL)
7 | CCn1cc(-c2csc(N)n2)c(=O)c2cc(F)c(N3CCN(C/C(=N/OC)c4ccc(OC)cc4)CC3)cc21 | 465 (≈ 256 µg/mL) | 232 (≈ 128 µg/mL) | 465 (≈ 256 µg/mL) | 465 (≈ 256 µg/mL) | 465 (≈ 256 µg/mL) | 232 (≈ 128 µg/mL) | 465 (≈ 256 µg/mL) | 465 (≈ 256 µg/mL) | 232 (≈ 128 µg/mL) | 465 (≈ 256 µg/mL) | 465 (≈ 256 µg/mL) | 465 (≈ 256 µg/mL) | 232 (≈ 128 µg/mL) | 465 (≈ 256 µg/mL) | 465 (≈ 256 µg/mL) | 465 (≈ 256 µg/mL)
8 | CCn1cc(-c2csc(N)n2)c(=O)c2cc(N3CCN(C/C(C)=N/OC)CC3)c(Cl)cc21 | 135 (≈ 64.1 µg/mL) | 539 (≈ 256 µg/mL) | 135 (≈ 64.1 µg/mL) | 135 (≈ 64.1 µg/mL) | 67 (≈ 31.8 µg/mL) | 269 (≈ 128 µg/mL) | 269 (≈ 128 µg/mL) | 269 (≈ 128 µg/mL) | 269 (≈ 128 µg/mL) | 135 (≈ 64.1 µg/mL) | 67 (≈ 31.8 µg/mL) | 269 (≈ 128 µg/mL) | 135 (≈ 64.1 µg/mL) | 135 (≈ 64.1 µg/mL) | 269 (≈ 128 µg/mL) | 67 (≈ 31.8 µg/mL)
9 | CCn1cc(-c2csc(N)n2)c(=O)c2cc(N3CCN(C/C(=N/OC)c4ccc(Cl)cc4)CC3)c(Cl)cc21 | 448 (≈ 256 µg/mL) | 448 (≈ 256 µg/mL) | 224 (≈ 128 µg/mL) | 448 (≈ 256 µg/mL) | 448 (≈ 256 µg/mL) | 448 (≈ 256 µg/mL) | 448 (≈ 256 µg/mL) | 224 (≈ 128 µg/mL) | 448 (≈ 256 µg/mL) | 448 (≈ 256 µg/mL) | 224 (≈ 128 µg/mL) | 448 (≈ 256 µg/mL) | 448 (≈ 256 µg/mL) | 224 (≈ 128 µg/mL) | 448 (≈ 256 µg/mL) | 224 (≈ 128 µg/mL)
10 | CCn1cc(-c2csc(N)n2)c(=O)c2cc(N3CCN(C/C(C)=N/O)CC3)c(Cl)cc21 | 555 (≈ 256 µg/mL) | 69 (≈ 31.8 µg/mL) | 139 (≈ 64.1 µg/mL) | 139 (≈ 64.1 µg/mL) | 278 (≈ 128 µg/mL) | 278 (≈ 128 µg/mL) | 278 (≈ 128 µg/mL) | 139 (≈ 64.1 µg/mL) | 278 (≈ 128 µg/mL) | 278 (≈ 128 µg/mL) | 139 (≈ 64.1 µg/mL) | 139 (≈ 64.1 µg/mL) | 139 (≈ 64.1 µg/mL) | 17 (≈ 7.84 µg/mL) | 69 (≈ 31.8 µg/mL) | 35 (≈ 16.1 µg/mL)
11 | OC(Cn1cncn1)(Cn1cncn1)c1ccc(F)cc1F [FLUCONAZOLE] |  | 13 (≈ 3.98 µg/mL) |  |  | 13 (≈ 3.98 µg/mL) | 26 (≈ 7.96 µg/mL) | 836 (≈ 256 µg/mL) | 7 (≈ 2.14 µg/mL) |  |  |  |  |  |  |  | 
